From ChEMBL document CHEMBL1154114, “7-((4-Substituted)piperazin-1-yl) derivatives of ciprofloxacin: synthesis and in vitro biological evaluation as potential antitumor agents” (Bioorg Med Chem, 2009)

Test system: LoVo
Experiment: Antitumor activity against human LoVo cells after 5 days by MTT assay
Type: functional, cell-based
Conditions: 120 h
Procedure, shortened: (§1)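 Five human cancer lines (prostate PC-3, glioblastoma U373-MG, colorectal LoVo, NSCLC A549, breast MCF-7) plated at 10⁴ to 3×10⁴ cells/mL depending on cell type, allowed 24 h to attach, then cultured 120 h with or without drug at nine concentrations. MTT reduction to formazan read at 570 nm (reference 630 nm).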
With CCCCCCCCC(=O)N1CCN(c2cc3c(cc2F)c(=O)c(C(=O)O)cn3C2CC2)CC1 the IC50 was 30 µM. With CCCCCCCCCOC(=O)N1CCN(c2cc3c(cc2F)c(=O)c(C(=O)O)cn3C2CC2)CC1 the IC50 was 30 µM. CCC(=O)N1CCN(c2cc3c(cc2F)c(=O)c(C(=O)O)cn3C2CC2)CC1 showed an IC50 of 306 µM. For CCCCCCCCCCCCCC(=O)OCC(=O)N1CCN(c2cc3c(cc2F)c(=O)c(C(=O)O)cn3C2CC2)CC1, the IC50 was 766 µM. In the case of CCCCCCCCCCCC(=O)N1CCN(c2cc3c(cc2F)c(=O)c(C(=O)O)cn3C2CC2)CC1, the IC50 is reported as 45 µM. With CCCCCCCCCCCC(=O)OCC(=O)N1CCN(c2cc3c(cc2F)c(=O)c(C(=O)O)cn3C2CC2)CC1 the IC50 was 39 µM. For CCOC(=O)N1CCN(c2cc3c(cc2F)c(=O)c(C(=O)O)cn3C2CC2)CC1, the IC50 was 272 µM. With CCCCCCCC(=O)OCC(=O)N1CCN(c2cc3c(cc2F)c(=O)c(C(=O)O)cn3C2CC2)CC1 the IC50 was 29 µM. With CCCCCCCCCC(=O)OCC(=O)N1CCN(c2cc3c(cc2F)c(=O)c(C(=O)O)cn3C2CC2)CC1 the IC50 was 317 µM. In the case of CC(=O)OCC(=O)N1CCN(c2cc3c(cc2F)c(=O)c(C(=O)O)cn3C2CC2)CC1, the IC50 is reported as 268 µM.

Test system: PC-3
Experiment: Antitumor activity against human PC3 cells after 5 days by MTT assay
Type: functional, cell-based
Conditions: PC-3, 120 h
Procedure, shortened: as §1
With CCCCCCCCC(=O)N1CCN(c2cc3c(cc2F)c(=O)c(C(=O)O)cn3C2CC2)CC1 the IC50 was 7 µM. For CCCCCCCCCOC(=O)N1CCN(c2cc3c(cc2F)c(=O)c(C(=O)O)cn3C2CC2)CC1, the IC50 was 30 µM. Compound CCC(=O)N1CCN(c2cc3c(cc2F)c(=O)c(C(=O)O)cn3C2CC2)CC1 has an IC50 of 352 µM. Compound CCCCCCCCCCCCCC(=O)OCC(=O)N1CCN(c2cc3c(cc2F)c(=O)c(C(=O)O)cn3C2CC2)CC1 has an IC50 of 745 µM. For CCCCCCCCCCCC(=O)N1CCN(c2cc3c(cc2F)c(=O)c(C(=O)O)cn3C2CC2)CC1, the IC50 was 4 µM. Compound CCCCCCCCCCCC(=O)OCC(=O)N1CCN(c2cc3c(cc2F)c(=O)c(C(=O)O)cn3C2CC2)CC1 has an IC50 of 3 µM. For CCOC(=O)N1CCN(c2cc3c(cc2F)c(=O)c(C(=O)O)cn3C2CC2)CC1, the IC50 was 385 µM. Work on CCCCCCCC(=O)OCC(=O)N1CCN(c2cc3c(cc2F)c(=O)c(C(=O)O)cn3C2CC2)CC1 yielded an IC50 of 23 µM. For CCCCCCCCCC(=O)OCC(=O)N1CCN(c2cc3c(cc2F)c(=O)c(C(=O)O)cn3C2CC2)CC1, the IC50 was 416 µM. Work on CC(=O)OCC(=O)N1CCN(c2cc3c(cc2F)c(=O)c(C(=O)O)cn3C2CC2)CC1 yielded an IC50 of 176 µM.

Test system: MCF7
Experiment: Antitumor activity against human MCF7 cells after 5 days by MTT assay
Type: functional, cell-based
Conditions: MCF7, 120 h
Procedure, shortened: as §1
CCCCCCCCC(=O)N1CCN(c2cc3c(cc2F)c(=O)c(C(=O)O)cn3C2CC2)CC1 showed an IC50 of 26 µM. CCCCCCCCCOC(=O)N1CCN(c2cc3c(cc2F)c(=O)c(C(=O)O)cn3C2CC2)CC1 showed an IC50 of 35 µM. Compound CCC(=O)N1CCN(c2cc3c(cc2F)c(=O)c(C(=O)O)cn3C2CC2)CC1 has an IC50 of 727 µM. With CCCCCCCCCCCCCC(=O)OCC(=O)N1CCN(c2cc3c(cc2F)c(=O)c(C(=O)O)cn3C2CC2)CC1 the IC50 was 828 µM. For CCCCCCCCCCCC(=O)N1CCN(c2cc3c(cc2F)c(=O)c(C(=O)O)cn3C2CC2)CC1, the IC50 was 108 µM. CCCCCCCCCCCC(=O)OCC(=O)N1CCN(c2cc3c(cc2F)c(=O)c(C(=O)O)cn3C2CC2)CC1 gave an IC50 of 621 µM. Compound CCOC(=O)N1CCN(c2cc3c(cc2F)c(=O)c(C(=O)O)cn3C2CC2)CC1 has an IC50 of 455 µM. In the case of CCCCCCCC(=O)OCC(=O)N1CCN(c2cc3c(cc2F)c(=O)c(C(=O)O)cn3C2CC2)CC1, the IC50 is reported as 818 µM. With CCCCCCCCCC(=O)OCC(=O)N1CCN(c2cc3c(cc2F)c(=O)c(C(=O)O)cn3C2CC2)CC1 the IC50 was 353 µM. Work on CC(=O)OCC(=O)N1CCN(c2cc3c(cc2F)c(=O)c(C(=O)O)cn3C2CC2)CC1 yielded an IC50 of 279 µM.

Test system: not listed separately
Experiment: Stability in phosphate buffer of pH 7.4 after 6 days
Type: physicochemical
Conditions: read-out: Stability
Procedure, shortened: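 Compound dissolved at 1 mM in DMSO, diluted with phosphate buffer pH 7.4 to 1 mL, incubated sealed at 37 °C for 6 days. A t0 aliquot was held at 4 °C. HPLC with 280 nm detection and duplicate injections, with expected degradation products as references. Stability is taken as compound peak area over (compound + degradation product) peak area.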
With CCCCCCCCCCCC(=O)OCC(=O)N1CCN(c2cc3c(cc2F)c(=O)c(C(=O)O)cn3C2CC2)CC1 the remaining at 144 h was > 98%. For CCOC(=O)N1CCN(c2cc3c(cc2F)c(=O)c(C(=O)O)cn3C2CC2)CC1, the remaining at 144 h was 100%. For CCCCCCCC(=O)OCC(=O)N1CCN(c2cc3c(cc2F)c(=O)c(C(=O)O)cn3C2CC2)CC1, the remaining at 144 h was > 97%.

Test system: not listed separately
Experiment: Toxicity in ip dosed B6D2F1 mouse assessed as maximum tolerated dose after 28 days
Type: organism-based
Conditions: in vivo
Procedure, shortened: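 Healthy mice, three per group, each given a single ip dose and observed for up to 28 days. The MTD index is the highest single dose given without causing any deaths in the group.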
For CCOC(=O)N1CCN(c2cc3c(cc2F)c(=O)c(C(=O)O)cn3C2CC2)CC1, the MTD at 672 h was > 80 mg/kg.

Test system: A549
Experiment: Antitumor activity against human A549 cells after 5 days by MTT assay
Type: functional, cell-based
Conditions: A549, 120 h
Procedure, shortened: as §1
Compound CCCCCCCCC(=O)N1CCN(c2cc3c(cc2F)c(=O)c(C(=O)O)cn3C2CC2)CC1 has an IC50 of 6 µM. CCCCCCCCCOC(=O)N1CCN(c2cc3c(cc2F)c(=O)c(C(=O)O)cn3C2CC2)CC1 showed an IC50 of 38 µM. For CCC(=O)N1CCN(c2cc3c(cc2F)c(=O)c(C(=O)O)cn3C2CC2)CC1, the IC50 was 402 µM. CCCCCCCCCCCCCC(=O)OCC(=O)N1CCN(c2cc3c(cc2F)c(=O)c(C(=O)O)cn3C2CC2)CC1 showed an IC50 of 742 µM. CCCCCCCCCCCC(=O)N1CCN(c2cc3c(cc2F)c(=O)c(C(=O)O)cn3C2CC2)CC1 showed an IC50 of 7 µM. Work on CCCCCCCCCCCC(=O)OCC(=O)N1CCN(c2cc3c(cc2F)c(=O)c(C(=O)O)cn3C2CC2)CC1 yielded an IC50 of 15 µM. In the case of CCOC(=O)N1CCN(c2cc3c(cc2F)c(=O)c(C(=O)O)cn3C2CC2)CC1, the IC50 is reported as > 1000 µM. Work on CCCCCCCC(=O)OCC(=O)N1CCN(c2cc3c(cc2F)c(=O)c(C(=O)O)cn3C2CC2)CC1 yielded an IC50 of 16 µM. For CCCCCCCCCC(=O)OCC(=O)N1CCN(c2cc3c(cc2F)c(=O)c(C(=O)O)cn3C2CC2)CC1, the IC50 was 273 µM. Compound CC(=O)OCC(=O)N1CCN(c2cc3c(cc2F)c(=O)c(C(=O)O)cn3C2CC2)CC1 has an IC50 of 373 µM.

Test system: not listed separately
Experiment: Antitumor activity against human U373MG cells after 5 days by MTT assay
Type: functional, cell-based, U-373MG ATCC
Conditions: U373 MG, 120 h
Procedure, shortened: as §1
For CCCCCCCCC(=O)N1CCN(c2cc3c(cc2F)c(=O)c(C(=O)O)cn3C2CC2)CC1, the IC50 was 24 µM. CCCCCCCCCOC(=O)N1CCN(c2cc3c(cc2F)c(=O)c(C(=O)O)cn3C2CC2)CC1 gave an IC50 of 283 µM. In the case of CCC(=O)N1CCN(c2cc3c(cc2F)c(=O)c(C(=O)O)cn3C2CC2)CC1, the IC50 is reported as 279 µM. In the case of CCCCCCCCCCCCCC(=O)OCC(=O)N1CCN(c2cc3c(cc2F)c(=O)c(C(=O)O)cn3C2CC2)CC1, the IC50 is reported as 748 µM. For CCCCCCCCCCCC(=O)N1CCN(c2cc3c(cc2F)c(=O)c(C(=O)O)cn3C2CC2)CC1, the IC50 was 18 µM. CCCCCCCCCCCC(=O)OCC(=O)N1CCN(c2cc3c(cc2F)c(=O)c(C(=O)O)cn3C2CC2)CC1 showed an IC50 of 49 µM. Compound CCOC(=O)N1CCN(c2cc3c(cc2F)c(=O)c(C(=O)O)cn3C2CC2)CC1 has an IC50 of 228 µM. Compound CCCCCCCC(=O)OCC(=O)N1CCN(c2cc3c(cc2F)c(=O)c(C(=O)O)cn3C2CC2)CC1 has an IC50 of 53 µM. CCCCCCCCCC(=O)OCC(=O)N1CCN(c2cc3c(cc2F)c(=O)c(C(=O)O)cn3C2CC2)CC1 showed an IC50 of 291 µM. With CC(=O)OCC(=O)N1CCN(c2cc3c(cc2F)c(=O)c(C(=O)O)cn3C2CC2)CC1 the IC50 was 99 µM.
